# From ChEMBL document CHEMBL1131453, “Design of N-acylprolyltyrosine "tripeptoid" analogues of neurotensin as potential atypical antipsychotic agents” (J Med Chem, 1998)
# Peptide text beside a SMILES is read from it. * marks the point of attachment. Nonanoyl = CCCCCCCCC(=O)*; Hexanoyl = CCCCCC(=O)*; Pentanoyl = CCCCC(=O)*
# Legend:
# Rattus norvegicus [1] = assay: Compound was tested in vivo for its ability to antagonize extrapolatory behavior impairment induced by DOPA in rats upon intraperitoneal administration; type: functional; details: ip
# Method in brief: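 Outbred albino male rats, 180–200 g, placed in a water-plunged cylinder (22 °C) and must dive under its edge within 2 min; non-escapers discarded. A day later, Madopar (100 mg/kg L-DOPA + 25 mg/kg benserazide in 3% Tween 80) is given ip 60 min before testing. Compound in saline + 3% Tween 80 is given ip 10 min before Madopar. Successful escapes are recorded. ED50 with 95% confidence limits by linear regression, eight rats per dose.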
# Rattus norvegicus [2] = assay: Compound was tested in vivo for its ability to induce catalepsy in rats upon intraperitoneal administration; type: functional; details: ip
# Method in brief: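 Adult outbred male rats, 200–250 g, dosed ip with compound in saline containing 3% Tween 80. Forepaws placed on a bar 7 cm high (Morpurgo apparatus) at 0.5, 1.0, 1.5 and 2 h. Bar time scored 0–3, tested twice per session at 2-min intervals. Scores are given as percent of the maximal cumulative score (15).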
# Mus musculus = assay: Compound was tested in vivo for its ability to antagonize apomorphine-induced climbing response in mice upon intraperitoneal administration; type: functional; details: ip
# Method in brief: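 C57BL/6 male mice, 22–25 g, adapted 1 h in wire mesh cages. Compound in saline with 3% Tween 80 given ip 15 min before apomorphine 5.0 mg/kg sc (in saline with 0.1% ascorbic acid). Climbing scored 0–4 every 2 min, 30 readings, from 15 min after apomorphine. Totals are expressed as % of vehicle control. ED50 with 95% confidence limits by log-dose linear regression, 8–16 mice per dose.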
# [3] = Acute toxicity on male outbred albino mice upon intraperitoneal administration; details: mouse, in vivo, ip
# Method in brief: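 Male outbred albino mice (Moscow region), 20–25 g, housed five per cage with free food and water at 21–22 °C, 40–50% humidity, 12/12 h light/dark. Single ip injection at doses up to 500–1000 mg/kg. Surviving animals were counted 2, 24 and 48 h after injection.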
smiles,measurement,setting,value
CN1CCN(C2=Nc3cc(Cl)ccc3Nc3ccccc32)CC1 [CLOZAPINE],ED50,Rattus norvegicus [1],20 mg/kg
same,ED50,Rattus norvegicus [2],> 32 mg/kg
CCCCCCCCC(=O)N1CCC[C@H]1C(=O)N[C@@H](Cc1ccc(O)cc1)C(N)=O (Nonanoyl-Pro-Tyr-NH2),ED50,Mus musculus,0.5 mg/kg
NC(=O)[C@H](Cc1ccc(O)cc1)NC(=O)[C@@H]1CCCN1,ED50,Rattus norvegicus [1],1.6 mg/kg
same,ED50,Rattus norvegicus [2],> 500 mg/kg
same,LD50,[3],> 500 mg/kg
same,ED50,Mus musculus,3.4 mg/kg
NC(=O)[C@@H](Cc1ccc(O)cc1)NC(=O)[C@@H]1CCCN1,ED50,Mus musculus,> 16 mg/kg
NC(=O)[C@H](Cc1ccc(O)cc1)NC(=O)[C@H]1CCCN1C(=O)Cc1ccccc1,ED50,Mus musculus,4.9 mg/kg
CCN1CCC[C@H]1CNC(=O)c1cc(S(N)(=O)=O)ccc1OC [LEVOSULPIRIDE],ED50,Rattus norvegicus [1],16.5 mg/kg
same,ED50,Rattus norvegicus [2],> 120 mg/kg
same,LD50,[3],250 mg/kg
same,ED50,Mus musculus,17.5 mg/kg
NC(=O)[C@H](Cc1ccc(O)cc1)NC(=O)[C@@H]1CCCN1C(=O)Cc1ccccc1,ED50,Rattus norvegicus [1],1.5 mg/kg
same,ED50,Rattus norvegicus [2],> 1000 mg/kg
same,LD50,[3],> 1000 mg/kg
same,ED50,Mus musculus,2.2 mg/kg
NC(=O)[C@H](Cc1ccc(O)cc1)NC(=O)[C@H]1CCCN1,ED50,Mus musculus,3.6 mg/kg
CCCCCC(=O)N1CCC[C@H]1C(=O)N[C@@H](Cc1ccc(O)cc1)C(N)=O (Hexanoyl-Pro-Tyr-NH2),ED50,Rattus norvegicus [1],0.4 mg/kg
same,ED50,Rattus norvegicus [2],> 500 mg/kg
same,LD50,[3],> 500 mg/kg
same,ED50,Mus musculus,0.5 mg/kg
CCCCC(=O)N1CCC[C@H]1C(=O)N[C@@H](Cc1ccc(O)cc1)C(N)=O (Pentanoyl-Pro-Tyr-NH2),ED50,Mus musculus,3.2 mg/kg
CCN1CCC[C@H]1CNC(=O)c1c(OC)ccc(Br)c1OC [REMOXIPRIDE],ED50,Rattus norvegicus [1],0.31 mg/kg
same,ED50,Rattus norvegicus [2],8.7 mg/kg
same,LD50,[3],302 mg/kg
same,ED50,Mus musculus,1.2 mg/kg
O=C(CCCN1CCC(O)(c2ccc(Cl)cc2)CC1)c1ccc(F)cc1 [HALOPERIDOL],ED50,Rattus norvegicus [1],0.14 mg/kg
same,ED50,Rattus norvegicus [2],0.5 mg/kg
same,LD50,[3],35 mg/kg
same,ED50,Mus musculus,0.1 mg/kg
NC(=O)[C@@H](Cc1ccc(O)cc1)NC(=O)[C@@H]1CCCN1C(=O)Cc1ccccc1,ED50,Mus musculus,> 8 mg/kg
CC(C)(C)OC(=O)N1CCC[C@@H]1C(=O)N[C@@H](Cc1ccc(O)cc1)C(N)=O,ED50,Mus musculus,0.4 mg/kg
CC(C)(C)OC(=O)N1CCC[C@H]1C(=O)N[C@@H](Cc1ccc(O)cc1)C(N)=O,ED50,Mus musculus,2.5 mg/kg
